Source: ChEMBL document CHEMBL3621160, “Pseudosaccharin amines as potent and selective KV1.5 blockers” (Bioorg Med Chem Lett, 2015)

Legend:
[1] = target: Acetylcholinesterase (Homo sapiens) (UniProt P22303); experiment: Inhibition of human acetylcholinesterase at 10 uM relative to control
[2] = species on record: Rattus norvegicus; experiment: Inhibition of rat N-methyl D-aspartate receptor phencyclidine binding site at 10 uM relative to control
Procedure, shortened: (§1)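 Single-concentration screen at 10 µM across a panel of over 37 receptors and enzymes linked to cardiovascular effects or toxicity. Read-out is percent activity.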

[3] = species on record: Rattus norvegicus; experiment: Inhibition of rat choline transporter at 10 uM relative to control; procedure, shortened: as §1
[4] = target: Histamine H2 receptor (Homo sapiens) (UniProt P25021); experiment: Inhibition of human histamine H2 receptor at 10 uM relative to control
Procedure, shortened: (§2)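 Screening panel of over 37 receptors and enzymes relevant to cardiovascular effects or toxicity. Each target was tested at a single concentration of 10 µM, with % activity reported.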

[5] = target: Androgen receptor (Rattus norvegicus) (UniProt P15207); experiment: Inhibition of rat testosterone receptor at 10 uM relative to control; procedure, shortened: as §2
[6] = species on record: Homo sapiens; experiment: Inhibition of human nicotinic acetylcholine receptor at 10 uM relative to control; procedure, shortened: as §1
[7] = target: 5-hydroxytryptamine receptor 2B (Homo sapiens) (UniProt P41595); experiment: Inhibition of human 5HT-2B receptor at 10 uM relative to control; procedure, shortened: as §2
[8] = target: Adrenergic receptor alpha-1 (Rattus norvegicus) (UniProt P15823+P23944+P43140); experiment: Inhibition of rat alpha-1 adrenergic receptor at 10 uM relative to control; procedure, shortened: as §2
[9] = target: Potassium voltage-gated channel subfamily A member 5 (Homo sapiens, UniProt P22460); experiment: Inhibition of human KV1.5 expressed in mouse L929 cells assessed as decrease in ultrarapid potassium current amplitude; format: cell-based
Procedure, shortened: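 Potassium current block was measured in mouse fibroblast L929 cells expressing human KV1.5. IC50 values are means of 2-4 experiments.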

[10] = species on record: Homo sapiens; experiment: Inhibition of calcium channel (unknown origin) at 10 uM relative to control
Procedure, shortened: (§3)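 Calcium (ICa) and sodium (INa) currents were measured as percent inhibition at a single concentration of 10 µM. Values are means of 2-4 experiments.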

[11] = species on record: Homo sapiens; experiment: Inhibition of sodium channel (unknown origin) at 10 uM relative to control; procedure, shortened: as §3
[12] = target: hERG (KCNH2) (Homo sapiens, UniProt Q12809); experiment: Inhibition of human ERG at 10 uM relative to control; procedure, shortened: as §2
[13] = Cmax in rat at 2 mg/kg administered as intra-arterial infusion for 10 mins and 5 mg/kg, po; format: ADME, organism-based; set-up: route oral; settings: in vivo
Procedure, shortened: (§4)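 Rats (3 per compound) received intra-arterial infusion over 10 min or oral gavage. Vehicle for both routes was 40% PEG 400, 40% water and 20% ethanol. Values are means of 3 animals.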

[14] = Half life in rat at 2 mg/kg administered as intra-arterial infusion for 10 mins and 5 mg/kg, po; format: ADME, organism-based; settings: in vivo; procedure, shortened: as §4
[15] = Oral bioavailability in rat at 5 mg/kg; format: ADME, organism-based; settings: in vivo; procedure, shortened: as §4
[16] = species on record: Oryctolagus cuniculus; experiment: Toxicity in rabbit assessed as effect on ventricular effective refractory period; format: organism-based, Cardiac ventricle; settings: in vivo
Procedure, shortened: (§5)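 Rabbits were dosed at 0.3, 1.0 and 3.0 mg/Kg. Effective refractory period was measured in atrium and ventricle, and blood pressure was recorded. The plasma concentration giving 20% atrial ERP prolongation (EC20) was calculated.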

[17] = species on record: Oryctolagus cuniculus; experiment: Toxicity in rabbit assessed as increase in gastrointestinal motility; format: organism-based; settings: in vivo
[18] = system: Oryctolagus cuniculus; experiment: Toxicity in rabbit assessed as increase in blood pressure at 0.3 to 3 mg/kg; format: organism-based; settings: in vivo; procedure, shortened: as §5
[19] = target: D(1A) dopamine receptor (Homo sapiens) (UniProt P21728); experiment: Inhibition of human dopamine D1 receptor at 10 uM relative to control; procedure, shortened: as §2
[20] = target: Phosphodiesterase 4 (Homo sapiens) (UniProt P27815+Q08499+Q07343+Q08493); experiment: Inhibition of human PDE4 at 10 uM relative to control; format: protein assay; procedure, shortened: as §2
[21] = target: Cannabinoid receptor 1 (Homo sapiens) (UniProt P21554); experiment: Inhibition of human CB1 receptor at 10 uM relative to control; procedure, shortened: as §2
[22] = target: Melanocyte-stimulating hormone receptor (Homo sapiens) (UniProt Q01726); experiment: Inhibition of human MC1 receptor at 10 uM relative to control; procedure, shortened: as §2
[23] = target: Mineralocorticoid receptor (Rattus norvegicus) (UniProt P22199); experiment: Inhibition of rat aldosterone receptor at 10 uM relative to control; procedure, shortened: as §2
[24] = target: Adenosine receptor A3 (Homo sapiens) (UniProt P0DMS8); experiment: Inhibition of human adenosine A3 receptor at 10 uM relative to control; procedure, shortened: as §1
[25] = target: Neuropeptide Y receptor type 1 (Homo sapiens) (UniProt P25929); experiment: Inhibition of human NPY1-R at 10 uM relative to control; procedure, shortened: as §2
[26] = target: B1 bradykinin receptor (Homo sapiens) (UniProt P46663); experiment: Inhibition of human bradykinin B1 receptor at 10 uM relative to control; procedure, shortened: as §2
[27] = target: Calcitonin receptor (Homo sapiens) (UniProt P30988); experiment: Inhibition of human calcitonin receptor at 10 uM relative to control; procedure, shortened: as §2

Sequence of 5-hydroxytryptamine receptor 2B (Homo sapiens) (P41595 whole entry): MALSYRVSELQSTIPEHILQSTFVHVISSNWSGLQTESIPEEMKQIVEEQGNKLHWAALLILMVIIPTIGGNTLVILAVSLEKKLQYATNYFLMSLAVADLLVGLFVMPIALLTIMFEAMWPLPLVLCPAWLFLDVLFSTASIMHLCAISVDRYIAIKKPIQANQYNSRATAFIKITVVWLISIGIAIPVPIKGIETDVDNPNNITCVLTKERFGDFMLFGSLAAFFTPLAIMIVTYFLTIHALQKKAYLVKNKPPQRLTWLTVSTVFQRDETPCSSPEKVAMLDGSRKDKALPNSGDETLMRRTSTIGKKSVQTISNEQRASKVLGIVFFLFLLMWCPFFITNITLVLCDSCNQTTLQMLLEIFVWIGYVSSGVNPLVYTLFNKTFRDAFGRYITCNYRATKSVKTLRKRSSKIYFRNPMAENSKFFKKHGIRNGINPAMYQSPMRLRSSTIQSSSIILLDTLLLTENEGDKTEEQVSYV
Sequence of hERG (KCNH2) (Q12809 whole entry, the tested form may be a part): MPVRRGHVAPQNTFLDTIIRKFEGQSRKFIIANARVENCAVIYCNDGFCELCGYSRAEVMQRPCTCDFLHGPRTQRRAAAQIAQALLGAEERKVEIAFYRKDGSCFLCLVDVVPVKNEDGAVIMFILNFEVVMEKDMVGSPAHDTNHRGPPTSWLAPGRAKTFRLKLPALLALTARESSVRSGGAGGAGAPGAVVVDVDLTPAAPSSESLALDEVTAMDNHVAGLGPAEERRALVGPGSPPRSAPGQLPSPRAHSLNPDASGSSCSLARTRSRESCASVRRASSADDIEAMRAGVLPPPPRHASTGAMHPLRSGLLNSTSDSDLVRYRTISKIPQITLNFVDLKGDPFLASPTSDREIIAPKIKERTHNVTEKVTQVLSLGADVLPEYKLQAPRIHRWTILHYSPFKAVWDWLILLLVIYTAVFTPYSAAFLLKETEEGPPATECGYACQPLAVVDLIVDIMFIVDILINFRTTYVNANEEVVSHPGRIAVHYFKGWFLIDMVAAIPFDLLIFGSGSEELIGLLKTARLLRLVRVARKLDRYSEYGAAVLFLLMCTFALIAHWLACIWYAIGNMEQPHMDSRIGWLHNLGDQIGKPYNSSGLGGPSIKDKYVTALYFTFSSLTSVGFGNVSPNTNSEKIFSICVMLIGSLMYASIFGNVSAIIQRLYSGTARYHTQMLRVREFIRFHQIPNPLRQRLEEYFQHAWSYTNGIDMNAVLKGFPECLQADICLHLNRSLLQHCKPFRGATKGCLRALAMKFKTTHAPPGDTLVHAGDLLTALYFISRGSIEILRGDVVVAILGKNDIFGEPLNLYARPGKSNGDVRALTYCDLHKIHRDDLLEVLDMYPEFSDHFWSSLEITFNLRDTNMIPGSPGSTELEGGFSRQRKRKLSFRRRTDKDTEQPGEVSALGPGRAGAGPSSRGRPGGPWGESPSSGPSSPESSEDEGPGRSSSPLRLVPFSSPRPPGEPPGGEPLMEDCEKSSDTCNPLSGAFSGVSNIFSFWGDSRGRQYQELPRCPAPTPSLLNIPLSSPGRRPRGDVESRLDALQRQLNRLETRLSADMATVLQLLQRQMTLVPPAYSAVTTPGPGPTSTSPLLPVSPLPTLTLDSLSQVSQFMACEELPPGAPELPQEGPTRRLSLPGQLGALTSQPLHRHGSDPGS
Sequence of Histamine H2 receptor (Homo sapiens) (P25021 whole entry): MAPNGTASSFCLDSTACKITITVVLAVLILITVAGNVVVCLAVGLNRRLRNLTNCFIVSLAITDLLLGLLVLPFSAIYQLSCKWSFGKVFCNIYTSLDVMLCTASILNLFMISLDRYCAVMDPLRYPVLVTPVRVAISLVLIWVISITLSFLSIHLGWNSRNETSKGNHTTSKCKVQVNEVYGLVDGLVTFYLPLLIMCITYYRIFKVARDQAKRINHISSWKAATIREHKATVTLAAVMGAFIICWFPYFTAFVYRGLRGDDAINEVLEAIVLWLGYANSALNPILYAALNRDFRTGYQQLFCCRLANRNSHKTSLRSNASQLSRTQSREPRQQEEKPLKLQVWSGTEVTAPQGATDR
Sequence of Androgen receptor (Rattus norvegicus) (P15207 whole entry S389L): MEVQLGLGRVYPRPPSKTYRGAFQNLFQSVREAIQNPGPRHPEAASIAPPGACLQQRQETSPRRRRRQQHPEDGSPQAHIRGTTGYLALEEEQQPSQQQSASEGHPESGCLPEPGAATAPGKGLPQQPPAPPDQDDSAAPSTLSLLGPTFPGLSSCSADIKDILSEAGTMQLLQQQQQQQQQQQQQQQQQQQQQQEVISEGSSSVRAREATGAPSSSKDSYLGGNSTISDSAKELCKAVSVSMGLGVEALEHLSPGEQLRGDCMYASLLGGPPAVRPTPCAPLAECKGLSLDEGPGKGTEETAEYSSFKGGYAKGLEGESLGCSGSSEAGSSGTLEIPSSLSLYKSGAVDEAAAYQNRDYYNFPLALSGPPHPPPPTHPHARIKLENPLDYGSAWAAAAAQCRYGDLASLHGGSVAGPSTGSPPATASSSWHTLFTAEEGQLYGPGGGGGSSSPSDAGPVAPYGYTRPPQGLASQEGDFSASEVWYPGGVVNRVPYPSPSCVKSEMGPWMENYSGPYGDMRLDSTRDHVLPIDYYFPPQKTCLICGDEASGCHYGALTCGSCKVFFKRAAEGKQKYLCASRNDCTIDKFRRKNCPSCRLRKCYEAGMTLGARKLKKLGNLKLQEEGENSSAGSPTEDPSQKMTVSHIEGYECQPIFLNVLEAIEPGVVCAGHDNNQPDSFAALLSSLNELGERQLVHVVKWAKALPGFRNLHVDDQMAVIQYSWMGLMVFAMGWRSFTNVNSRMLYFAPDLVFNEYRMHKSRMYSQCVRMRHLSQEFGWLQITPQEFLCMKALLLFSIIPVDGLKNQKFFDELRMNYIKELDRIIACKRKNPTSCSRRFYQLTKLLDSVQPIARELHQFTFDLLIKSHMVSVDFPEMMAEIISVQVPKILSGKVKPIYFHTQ
Sequence of Acetylcholinesterase (Homo sapiens) (P22303 whole entry): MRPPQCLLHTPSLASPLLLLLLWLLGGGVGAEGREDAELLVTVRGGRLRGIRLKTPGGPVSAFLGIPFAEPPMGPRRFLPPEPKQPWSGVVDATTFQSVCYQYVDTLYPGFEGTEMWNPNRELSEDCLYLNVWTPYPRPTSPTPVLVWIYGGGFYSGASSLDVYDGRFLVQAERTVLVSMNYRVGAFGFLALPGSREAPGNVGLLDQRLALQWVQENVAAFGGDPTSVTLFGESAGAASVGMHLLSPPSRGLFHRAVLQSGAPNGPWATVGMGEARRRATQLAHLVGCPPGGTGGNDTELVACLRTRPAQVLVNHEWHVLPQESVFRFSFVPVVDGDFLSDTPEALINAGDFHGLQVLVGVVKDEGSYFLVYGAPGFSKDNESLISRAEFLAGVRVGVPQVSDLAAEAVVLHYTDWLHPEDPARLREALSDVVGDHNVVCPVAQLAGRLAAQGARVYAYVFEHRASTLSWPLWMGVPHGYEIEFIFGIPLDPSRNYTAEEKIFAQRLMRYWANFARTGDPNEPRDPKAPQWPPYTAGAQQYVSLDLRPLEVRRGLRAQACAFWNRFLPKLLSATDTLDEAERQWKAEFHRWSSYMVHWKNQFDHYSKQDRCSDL
Sequence of Potassium voltage-gated channel subfamily A member 5 (P22460 whole entry): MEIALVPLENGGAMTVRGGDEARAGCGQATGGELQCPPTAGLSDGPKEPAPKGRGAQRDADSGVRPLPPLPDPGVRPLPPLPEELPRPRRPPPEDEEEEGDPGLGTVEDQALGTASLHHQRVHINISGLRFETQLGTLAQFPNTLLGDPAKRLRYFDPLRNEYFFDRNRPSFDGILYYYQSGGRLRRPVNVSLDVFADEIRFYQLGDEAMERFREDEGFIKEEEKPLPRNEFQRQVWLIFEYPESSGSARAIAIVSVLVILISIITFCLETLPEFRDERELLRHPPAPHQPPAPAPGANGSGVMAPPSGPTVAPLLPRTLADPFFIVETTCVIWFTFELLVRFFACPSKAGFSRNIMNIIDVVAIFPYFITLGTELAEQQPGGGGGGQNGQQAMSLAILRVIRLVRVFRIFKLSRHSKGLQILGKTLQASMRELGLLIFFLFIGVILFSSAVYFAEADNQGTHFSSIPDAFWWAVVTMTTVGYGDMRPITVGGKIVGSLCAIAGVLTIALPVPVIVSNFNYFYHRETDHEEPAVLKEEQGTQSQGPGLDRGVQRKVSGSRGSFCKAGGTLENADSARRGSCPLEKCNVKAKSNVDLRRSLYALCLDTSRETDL
Sequence of D(1A) dopamine receptor (Homo sapiens) (P21728 whole entry): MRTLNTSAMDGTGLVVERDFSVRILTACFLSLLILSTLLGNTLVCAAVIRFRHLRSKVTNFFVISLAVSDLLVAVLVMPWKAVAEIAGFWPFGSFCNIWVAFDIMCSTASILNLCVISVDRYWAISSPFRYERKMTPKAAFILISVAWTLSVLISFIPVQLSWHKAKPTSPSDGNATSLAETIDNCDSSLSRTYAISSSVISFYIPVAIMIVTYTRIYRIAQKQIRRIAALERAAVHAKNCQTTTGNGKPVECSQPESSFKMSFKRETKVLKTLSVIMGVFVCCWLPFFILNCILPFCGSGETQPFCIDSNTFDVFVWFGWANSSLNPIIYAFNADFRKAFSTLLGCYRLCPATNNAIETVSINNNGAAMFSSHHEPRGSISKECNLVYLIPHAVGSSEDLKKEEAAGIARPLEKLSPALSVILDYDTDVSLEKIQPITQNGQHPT
Sequence of Neuropeptide Y receptor type 1 (Homo sapiens) (P25929 whole entry): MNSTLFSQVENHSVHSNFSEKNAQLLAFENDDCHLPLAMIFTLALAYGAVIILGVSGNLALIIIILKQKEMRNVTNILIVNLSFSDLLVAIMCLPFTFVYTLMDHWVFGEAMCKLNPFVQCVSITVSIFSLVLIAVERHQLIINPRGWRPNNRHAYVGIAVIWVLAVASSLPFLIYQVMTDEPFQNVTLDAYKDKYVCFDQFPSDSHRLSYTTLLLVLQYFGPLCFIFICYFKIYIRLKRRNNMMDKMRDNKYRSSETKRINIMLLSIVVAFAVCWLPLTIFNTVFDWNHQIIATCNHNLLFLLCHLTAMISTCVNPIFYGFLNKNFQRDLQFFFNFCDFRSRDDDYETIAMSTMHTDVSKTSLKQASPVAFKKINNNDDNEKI

Compound	inhibition [1] [%]	inhibition [2] [%]	inhibition [3] [%]	inhibition [4] [%]	inhibition [5] [%]	inhibition [6] [%]	inhibition [7] [%]	inhibition [8] [%]	IC50 [9] [nM]	inhibition [10] [%]	inhibition [11] [%]	inhibition at 10 µM [12] [%]	Cmax [13] [nM]	half-life [14] [h]	bioavailability [15] [%]	Activity [16]	Activity [18] [%]	inhibition [19] [%]	inhibition [20] [%]	further results
COc1cccc2c1C(NC[C@]1(c3ccccc3)CC[C@H](O)CC1)=NS2(=O)=O	53	-6	17	19	2	12	2	13	34	14	27	54	1700	5.1	34	Non-toxic	19	0	26	Activity [17]: Toxic
COc1cccc2c1C(NC[C@]1(c3ccccc3)CC[C@H](NC(=O)OC(C)C)CC1)=NS2(=O)=O	55	2	1	19	20	10	27	-6	52	41	14	68	930	0.9	7.2	Non-toxic	17	3	25	inhibition [21]: -8%; inhibition [22]: -6%; inhibition [23]: 16%; inhibition [24]: 64%; inhibition [25]: 8%; inhibition [26]: -4%; inhibition [27]: 4%
